This passage reports IC50 results from ChEMBL document CHEMBL1136910, “Acetoxybenzhydrols as highly active and stable analogues of 1'S-1'-acetoxychavicol, a potent antiallergic principal from Alpinia galanga” (Bioorg Med Chem Lett, 2009).

Structures are written as SMILES. Counter-ions that a name gives are not always drawn.

Holding throughout (type): functional, cell-based
Experiment [1] has as its system RBL-2H3. Briefly: Antiallergic activity against antigen-IgE-mediated degranulation in rat RBL2H3 cells assessed as inhibition of DNP-BSA-induced beta-hexosaminidase release preincubated for 10 mins before DNP-BSA challenge measured after 10 mins. In outline: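 Test sample was added to each RBL-2H3 well 10 min before DNP-BSA challenge. β-Hexosaminidase released into the medium was determined 10 min after challenge.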

Experiment [2] has as its system RBL-2H3. Briefly: Antiallergic activity against antigen-IgE-mediated degranulation in rat RBL2H3 cells assessed as inhibition of DNP-BSA-induced IL4 release preincubated for 10 mins before DNP-BSA challenge measured after 4 hrs. The method in brief: (§1)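 Test sample was added to each RBL-2H3 well 10 min before DNP-BSA challenge. TNF-α and IL-4 released into the medium were measured 4 h after challenge.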

Experiment [3] relates to RBL-2H3. Nature of the experiment: Antiallergic activity against antigen-IgE-mediated degranulation in rat RBL2H3 cells assessed as inhibition of DNP-BSA-induced TNFalpha release preincubated for 10 mins before DNP-BSA challenge measured after 4 hrs. The method in brief: as §1

What is called IC50 is the concentration needed to halve the response being measured.

Consider `CCC(=O)Oc1ccc(C(OC(=O)CC)c2ccccc2)cc1` (stereo unspecified), for which the IC50 in the experiment on RBL-2H3 [1] came out at 38 µM.

On to `O=COc1ccc(C(OC=O)c2ccccc2)cc1` (stereo unspecified), for which the IC50 with RBL-2H3 [1] is above 100 µM.

For `CC(=O)Oc1ccc(C(OC(=O)c2ccccc2)c2ccccc2)cc1` (stereo unspecified), the IC50 was 23 µM in the experiment on RBL-2H3 [2], 17 µM in the experiment on RBL-2H3 [1] and 28 µM with RBL-2H3 [3].

As for `CC(=O)Oc1ccc(C(OC(=O)C(C)C)c2ccccc2)cc1` (stereo unspecified), the half-maximal inhibitory concentration (IC50) with RBL-2H3 [1] was 27 µM.

Turning to `CC(=O)Oc1ccc(C(OC(=O)C(C)(C)C)c2ccccc2)cc1` (stereo unspecified), in the experiment with RBL-2H3 [1], the IC50 is 36 µM.

Regarding `COC(=O)Oc1ccc(C(OC(=O)OC)c2ccccc2)cc1` (stereo unspecified), the 50% inhibitory concentration (IC50) in the experiment with RBL-2H3 [1] came to 18 µM.

As for `COC(=O)OC(c1ccccc1)c1ccc(OC(C)=O)cc1` (stereo unspecified), the results for the IC50 with RBL-2H3 [2], in the experiment with RBL-2H3 [1] and in the experiment on RBL-2H3 [3] were 12 µM, 6.5 µM and 11 µM, respectively.

Take `CC(=O)Oc1ccc(C(O)c2ccccc2)cc1` (stereo unspecified): in the experiment on RBL-2H3 [1], the IC50 was above 100 µM.

For `CN1CCC(=C2c3ccccc3CC(=O)c3sccc32)CC1` [KETOTIFEN FUMARATE], in the experiment on RBL-2H3 [1], the IC50 is 158 µM.

`CC(C)C(=O)Oc1ccc(C(OC(=O)C(C)C)c2ccccc2)cc1` (stereo unspecified): the IC50 in the experiment with RBL-2H3 [1] was above 100 µM.

As for `CC(=O)Oc1ccc(C(OC(C)=O)c2ccccc2)cc1` (stereo unspecified), in the experiment with RBL-2H3 [1], the IC50 is 14 µM.

Regarding `C=CC(=O)Oc1ccc(C(OC(=O)C=C)c2ccccc2)cc1` (stereo unspecified), the IC50 in the experiment on RBL-2H3 [1] came out at 28 µM.
